What was measured:
[1] = molecular target: T1, Neuronal acetylcholine receptor subunit alpha-7 (Rattus norvegicus, UniProt Q05941); test: Displacement of [3H]epibatidine from rat alpha7 nAChR transfected in HEK293 cells by liquid scintillation counting; assay type: cell-based
Summary of the method: (§1)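 Stably transfected HEK293 cells scraped at >80% confluence into 50 mM Tris·HCl pH 7.4 at 4 °C and spun at 10,000 g. Pellet homogenised and spun at 36,000 g for 10 min at 4 °C, then resuspended. Competition against racemic [3H]epibatidine at ~500 pM (α3β4, α4β2) or ~2 nM (α7). Nonspecific binding with 300 µM nicotine. GF/C filters pretreated with 0.5% PEI. Ki derived.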

[2] = molecular target: Neuronal acetylcholine receptor; alpha4/beta2 (Rattus norvegicus, UniProt P09483+P12390); test: Displacement of [3H]epibatidine from rat alpha4beta2 nAChR transfected in HEK293 cells by liquid scintillation counting; assay type: cell-based; summary of the method: as §1
[3] = molecular target: Neuronal acetylcholine receptor; alpha3/beta4 (Rattus norvegicus, UniProt P04757+P12392); test: Displacement of [3H]epibatidine from rat alpha3beta4 nAChR transfected in HEK293 cells by liquid scintillation counting; assay type: cell-based; summary of the method: as §1
[4] = molecular target: T1, Neuronal acetylcholine receptor subunit alpha-7; test: Agonist activity at rat alpha7 nAChR expressed in GH4C1 cells by fluorescent calcium assay; assay type: cell-based, GH4-C1
Summary of the method: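 GH4C1 cells stably expressing rat α7 loaded with Fluo4 Direct dye. Baseline fluorescence read, then compound added, and peak/base ratios taken; >1.00 taken as agonism. Tested at 0.03, 0.1, 0.3, 1, 3 and 10 µM (one compound at 0.001–0.3 µM), n = 3. EC50 from dose–response curves.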

[5] = molecular target: T1, Neuronal acetylcholine receptor subunit alpha-7; test: Agonist activity at rat alpha7 nAChR expressed in GH4C1 cells by patch-clamp electrophysiology assay; assay type: cell-based, GH4-C1
[6] = molecular target: Neuronal acetylcholine receptor subunit alpha-7 (Rattus norvegicus) (UniProt Q05941); test: Agonist activity at rat alpha7 nAChR expressed in GH4C1 cells by patch-clamp electrophysiology assay relative to acetylcholine; assay type: cell-based; details: GH4-C1
Chain of Neuronal acetylcholine receptor subunit alpha-7 (Rattus norvegicus) (Q05941 whole entry): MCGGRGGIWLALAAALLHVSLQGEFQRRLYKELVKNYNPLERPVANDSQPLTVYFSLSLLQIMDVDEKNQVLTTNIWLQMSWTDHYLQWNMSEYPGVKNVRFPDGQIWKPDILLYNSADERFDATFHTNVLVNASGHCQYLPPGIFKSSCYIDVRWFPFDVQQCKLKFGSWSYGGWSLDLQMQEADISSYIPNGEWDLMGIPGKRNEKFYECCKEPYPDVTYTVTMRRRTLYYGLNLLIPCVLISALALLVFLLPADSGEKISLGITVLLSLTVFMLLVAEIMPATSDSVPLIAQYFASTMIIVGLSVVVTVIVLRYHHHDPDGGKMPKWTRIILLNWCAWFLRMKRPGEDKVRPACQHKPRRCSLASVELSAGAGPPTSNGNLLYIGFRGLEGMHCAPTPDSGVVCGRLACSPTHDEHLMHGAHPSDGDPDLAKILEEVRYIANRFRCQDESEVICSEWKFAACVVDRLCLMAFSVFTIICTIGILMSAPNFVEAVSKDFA

T1 sequence (Q05941 whole entry): as above
Chain of Neuronal acetylcholine receptor; alpha4/beta2 (P09483 whole entry): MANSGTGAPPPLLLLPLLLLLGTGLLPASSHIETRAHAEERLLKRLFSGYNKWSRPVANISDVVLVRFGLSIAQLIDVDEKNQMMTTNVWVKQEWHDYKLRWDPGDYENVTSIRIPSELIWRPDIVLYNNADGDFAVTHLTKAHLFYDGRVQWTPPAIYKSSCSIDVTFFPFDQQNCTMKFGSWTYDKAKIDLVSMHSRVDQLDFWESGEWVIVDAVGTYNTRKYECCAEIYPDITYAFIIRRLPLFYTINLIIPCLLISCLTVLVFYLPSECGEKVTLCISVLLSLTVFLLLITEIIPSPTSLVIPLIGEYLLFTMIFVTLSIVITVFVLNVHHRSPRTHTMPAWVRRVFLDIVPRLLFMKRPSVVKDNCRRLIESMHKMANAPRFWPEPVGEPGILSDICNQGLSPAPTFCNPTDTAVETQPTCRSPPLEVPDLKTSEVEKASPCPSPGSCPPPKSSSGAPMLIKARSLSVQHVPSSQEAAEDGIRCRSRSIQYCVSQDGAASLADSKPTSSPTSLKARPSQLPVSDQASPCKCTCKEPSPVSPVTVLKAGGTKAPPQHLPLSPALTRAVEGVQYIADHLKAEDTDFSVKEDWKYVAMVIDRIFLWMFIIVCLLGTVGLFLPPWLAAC
Chain of Neuronal acetylcholine receptor; alpha4/beta2 (P12390 whole entry): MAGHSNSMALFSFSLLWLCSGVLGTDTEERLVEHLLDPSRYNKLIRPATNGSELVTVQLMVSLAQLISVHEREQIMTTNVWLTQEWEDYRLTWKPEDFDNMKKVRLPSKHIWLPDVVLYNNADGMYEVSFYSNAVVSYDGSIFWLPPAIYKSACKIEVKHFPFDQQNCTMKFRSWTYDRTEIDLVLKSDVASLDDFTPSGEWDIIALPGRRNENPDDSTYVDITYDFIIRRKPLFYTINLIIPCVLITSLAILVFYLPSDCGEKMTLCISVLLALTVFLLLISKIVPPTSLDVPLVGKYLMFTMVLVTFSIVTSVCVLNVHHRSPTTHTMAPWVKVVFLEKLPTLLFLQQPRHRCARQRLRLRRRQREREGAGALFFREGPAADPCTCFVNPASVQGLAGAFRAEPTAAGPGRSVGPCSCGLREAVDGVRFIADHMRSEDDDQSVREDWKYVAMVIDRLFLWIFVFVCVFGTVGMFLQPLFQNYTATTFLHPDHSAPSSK
Chain of Neuronal acetylcholine receptor; alpha3/beta4 (P04757 whole entry): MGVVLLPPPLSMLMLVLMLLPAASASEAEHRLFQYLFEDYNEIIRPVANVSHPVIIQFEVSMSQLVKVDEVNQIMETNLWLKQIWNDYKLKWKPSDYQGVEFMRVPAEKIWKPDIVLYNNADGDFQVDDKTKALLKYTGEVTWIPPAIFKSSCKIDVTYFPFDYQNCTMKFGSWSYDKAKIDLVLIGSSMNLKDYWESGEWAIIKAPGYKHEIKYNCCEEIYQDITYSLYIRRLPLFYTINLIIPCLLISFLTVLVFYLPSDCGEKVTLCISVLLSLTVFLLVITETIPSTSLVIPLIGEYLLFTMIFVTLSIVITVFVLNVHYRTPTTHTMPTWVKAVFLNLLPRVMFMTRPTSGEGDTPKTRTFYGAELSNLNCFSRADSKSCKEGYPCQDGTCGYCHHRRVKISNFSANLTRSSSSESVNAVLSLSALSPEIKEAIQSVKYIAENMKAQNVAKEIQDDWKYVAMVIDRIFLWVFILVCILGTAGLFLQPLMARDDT
Chain of Neuronal acetylcholine receptor; alpha3/beta4 (P12392 whole entry): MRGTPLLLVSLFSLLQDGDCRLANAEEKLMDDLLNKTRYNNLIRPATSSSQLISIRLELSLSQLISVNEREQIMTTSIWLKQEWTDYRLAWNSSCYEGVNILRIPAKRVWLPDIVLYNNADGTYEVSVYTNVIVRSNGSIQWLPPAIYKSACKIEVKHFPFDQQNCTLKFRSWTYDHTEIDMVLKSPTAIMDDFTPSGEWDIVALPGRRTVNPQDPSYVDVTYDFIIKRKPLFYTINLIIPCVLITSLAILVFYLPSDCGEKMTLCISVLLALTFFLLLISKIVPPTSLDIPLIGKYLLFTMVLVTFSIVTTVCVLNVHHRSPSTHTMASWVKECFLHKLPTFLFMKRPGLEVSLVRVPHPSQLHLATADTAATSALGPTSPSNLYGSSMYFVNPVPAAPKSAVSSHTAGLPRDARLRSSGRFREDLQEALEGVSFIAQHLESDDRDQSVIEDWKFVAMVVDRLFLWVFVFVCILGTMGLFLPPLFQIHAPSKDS

Ki [1] [µM] | Ki [2] [µM] | Ki [3] [µM] | EC50 [4] [µM] | EC50 [5] [µM] | Emax [6] [%] | Compound
0.19 | > 10 | 2.6 | – | – | – | O=C(CCCCN1CCCCC1)Nc1ccc(-c2ccccc2)cc1
5.4 | > 10 | > 100 | – | – | – | CN1CCN(CCCCNC(=O)c2ccc(-c3ccccc3)cc2)CC1
> 10 | > 100 | > 1000 | – | – | – | c1ccc(-c2ccc(N3CCOCC3)nn2)cc1
6.1 | > 10 | > 10 | – | – | – | CN1C[C@@H]2C[C@H]1CN2CCCCNC(=O)c1ccc(-c2ccccc2)cc1
0.41 | > 10 | > 10 | – | – | – | O=C(NCCCCN1CCCCC1)c1ccc(-c2ccccc2)cc1
4.07 | 0.417 | > 10 | – | – | – | CN1CCN(c2ccc(-c3ccccc3)nn2)CC1
0.35 | > 10 | > 10 | 0.522 | – | – | O=C(CCCCN1CCOCC1)Nc1ccc(-c2ccncc2)cc1
0.22 | > 10 | > 10 | – | – | – | O=C(CCCCN1CCCCC1)Nc1ccc(-c2cccnc2)cc1
0.31 | > 10 | > 10 | 0.997 | – | – | O=C(CCCCN1CCOCC1)Nc1ccc(-c2ccc3[nH]ccc3c2)cc1
1.62 | – | 88.1 | – | – | – | CN1CCN(CCCCC(=O)Nc2ccc(-c3ccccc3)cc2)CC1
2.6 | > 10 | > 10 | – | – | – | O=C(CCCCN1CCOCC1)Nc1cc(-c2ccccc2)[nH]n1
0.085 | > 10 | > 10 | 0.145 | 27.3 | 136 | O=C(CCCCN1CCOCC1)Nc1ccc(-c2cccnc2F)cc1
0.034 | > 10 | > 10 | 0.253 | – | – | CN1C[C@@H]2C[C@H]1CN2c1ccc(-c2ccccc2)cc1
3.2 | > 10 | > 10 | – | – | – | CN1C[C@@H]2C[C@H]1CN2CCCCC(=O)Nc1ccc(-c2ccccc2)cc1
9.33 | – | 313 | – | – | – | CN1CCN(CCCCC(=O)Nc2ccc(-c3cccnc3)cc2)CC1
– | > 10 | > 10 | 0.687 | 42 | 104 | O=C(CCCCN1CCOCC1)Nc1ccc(-c2cccnc2)cc1
0.66 | > 50 | > 10 | – | – | – | O=C(CCCCN1CCCCC1)Nc1cc(-c2ccccc2)[nH]n1
1.4 | > 10 | > 50 | – | – | – | O=C(NCCCCN1CCCCC1)c1ccc(-c2cccnc2)cc1
0.33 | > 10 | > 10 | – | – | – | O=C(CCCCN1CCOCC1)Nc1ccc(-c2ccccn2)cc1

Compound | Ki [1] [µM] | Ki [2] [µM] | Ki [3] [µM] | EC50 [4] [µM] | EC50 [5] [µM] | Emax [6] [%]
c1cc2cc(-c3ccc(N4CCOCC4)nn3)ccc2[nH]1 | > 10 | > 10 | > 10 | – | – | –
CN1CCN(c2ccc(-c3cccnc3)cc2)CC1 | 9.4 | > 10 | > 10 | – | – | –
c1cncc(-c2ccc(N3CCCCC3)cc2)c1 | > 10 | > 10 | > 10 | – | – | –
O=C(CCCCN1CC2(COC2)C1)Nc1ccc(-c2ccccc2)cc1 | > 10 | > 10 | > 50 | – | – | –
O=C(CCCCN1CCOCC1)Nc1ccc(-c2ccccc2)nn1 | > 10 | > 10 | > 10 | – | – | –
O=C(CCCCN1CC2(COC2)C1)Nc1ccc(-c2cccnc2)cc1 | > 10 | > 10 | > 50 | – | – | –
c1ccc(-c2ccc(N3CCCCC3)nn2)cc1 | > 10 | > 10 | > 10 | – | – | –
CN1CCN(CCCCNC(=O)c2ccc(-c3cccnc3)cc2)CC1 | > 10 | > 10 | > 10 | – | – | –
c1cncc(-c2ccc(N3CCOCC3)cc2)c1 | > 10 | – | > 10 | – | – | –
CN1C[C@@H]2C[C@H]1CN2CCCCNC(=O)c1ccc(-c2cccnc2)cc1 | > 10 | > 10 | > 10 | – | – | –
CN1C[C@@H]2C[C@H]1CN2c1ccc(-c2ccccc2)nn1 | – | – | > 50 | – | – | –
CN1C[C@@H]2C[C@H]1CN2c1ccc(-c2cccnc2)cc1 | 0.14 | > 10 | > 10 | 0.126 | – | –
c1ccc(-c2ccc(N3CCOCC3)cc2)cc1 | > 10 | > 10 | > 10 | – | – | –
c1ccc(-c2ccc(N3CCCCC3)cc2)cc1 | > 10 | > 10 | > 10 | – | – | –
CN1C[C@@H]2C[C@H]1CN2CCCCC(=O)Nc1ccc(-c2cccnc2)cc1 | > 10 | > 10 | > 100 | – | – | –
CN1CCN(c2ccc(-c3ccccc3)cc2)CC1 | 7.7 | > 10 | > 10 | – | – | –
CN1CCN(CCCCC(=O)Nc2cc(-c3ccccc3)[nH]n2)CC1 | > 10 | > 10 | > 10 | – | – | –

— ChEMBL document CHEMBL3421605, “Structure-activity relationship studies of SEN12333 analogues: determination of the optimal requirements for binding affinities at α7 nAChRs through incorporation of known structural motifs” (Eur J Med Chem, 2015)
